Columns and labels:
Glutamate NMDA receptor = test: Ability to compete with [3H]glycine for strychnine-insensitive binding sites on rat cortical and hippocampal membrane; format: tissue-based, Hippocampus
Summary of the method: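 Rat cortical plus hippocampal membranes, competing against [³H]glycine at strychnine-insensitive sites. Values are the mean of ≥2 experiments, with SE within 10-30% of the mean.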

[1] = Ability to compete with […] for rat cortical and hippocampal membrane glutamate binding site.; format: tissue-based, Hippocampus
Summary of the method: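 Competition binding against [³H]CPP at the glutamate site, using rat cortical and hippocampal membranes. Values are means of two or more experiments, with standard errors ±10-30% of the mean.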

[2] = target: Glutamate NMDA receptor (Rattus norvegicus) (UniProt P35439+Q00959+Q00960+Q00961+Q62645+Q8VHN2+Q9R1M7); test: Ratio of the inhibitory activity against […] for rat cortical and hippocampal membrane glutamate binding site to [3H]glycine for rat cortical and hippocampal membrane binding site.; format: tissue-based; settings: Hippocampus
[3] = target: Glutamate receptor ionotropic, NMDA 1 (Rattus norvegicus, UniProt P35439); test: The compound was evaluated for the ability to compete with [3H]glycine for strychnine-insensitive binding sites on rat cortical and hippocampal membrane; format: tissue-based, Hippocampus
Summary of the method: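 Rat cortical plus hippocampal membranes, competing against [³H]glycine at strychnine-insensitive sites. […] Values are the mean of ≥2 experiments, with SE within 10-30% of the mean.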

[4] = The compound was evaluated for the ability to compete with […] for rat cortical and hippocampal membrane glutamate binding site.; format: tissue-based, Hippocampus
Summary of the method: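 Competition binding against [³H]CPP at the glutamate site, using rat cortical and hippocampal membranes. […] Values are means of two or more experiments, with standard errors ±10-30% of the mean.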

[5] = target: Glutamate receptor ionotropic, AMPA (Rattus norvegicus, UniProt P19490+P19491+P19492+P19493); test: The compound was evaluated […] for the competitive binding against […] for rat cortical and hippocampal membrane glutamate binding site.
[6] = target: Glutamate receptor ionotropic, kainate; test: The compound was evaluated […] for the competitive binding against [3H]kainate for rat cortical and hippocampal membrane glutamate binding site.
Mus musculus [7] = test: The compound was evaluated in vivo for the anticonvulsant activity in quinolinic acid seizure model (intravenous), for 5 min drug pretreatment time; format: functional
Summary of the method: (§1)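 Mice got test compound in distilled water with a few drops of Tween (1 mL/kg) at set times before icv quinolinic acid (7.7 μg in 5 μL saline). Clonic-tonic seizures were watched for 15 min, and non-convulsing mice counted as protected.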

Mus musculus [8] = test: The compound was evaluated in vivo for the anticonvulsant activity in audiogenic seizure model (intraperitoneal), for 2 hr drug pretreatment time; format: functional; settings: ip
Summary of the method: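 Male DBA/2J audiogenic-susceptible mice (groups of 6-8) got test compound in methylcellulose, with saline controls by the same route. A 110 dB (12 KHz) sound was given for 30 s. Absence of tonic hindlimb extension counted as protection. ED50 was reported.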

Mus musculus [9] = test: The compound was evaluated in vivo for the anticonvulsant activity in quinolinic acid + probenecid seizure model (intravenous), for 5 min drug pretreatment time; format: functional
Summary of the method: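 Quinolinic acid seizure in mice: probenecid 200 mg/kg ip given 30 min before the test compound. Test compound in distilled water with Tween (1 mL/kg), then icv quinolinic acid (7.7 μg in 5 μL saline). Mice were watched 15 min for clonic-tonic seizures.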

Mus musculus [10] = test: The compound was evaluated in vivo for the anticonvulsant activity in quinolinic acid seizure model (intracerebroventricular), for 5 min drug pretreatment time; format: functional; settings: central; summary of the method: as §1
Mus musculus [11] = test: The compound was evaluated in vivo for the anticonvulsant activity in quinolinic acid seizure model (intraperitoneal), for 2 hr drug pretreatment time; format: functional; settings: ip; summary of the method: as §1

Structure (SMILES)	IC50 (Glutamate NMDA receptor)	IC50 [1]	Ratio [2]	also measured
O=C(O)CCc1c(C(=O)O)[nH]c2cccc(Cl)c12	–	60 µM	10	–
O=C(O)c1cc2c(Cl)cc(Cl)cc2[nH]1	–	> 1000 µM	> 150	–
Cn1c(C(=O)O)c(CCC(=O)O)c2c(Cl)cc(Cl)cc21	45 µM	> 100 µM	> 2	–
O=C(O)CCc1c(C(=O)O)[nH]c2ccccc12	27 µM	34 µM	1	–
O=C(O)CCc1cc(C(=O)O)nc2ccccc12	> 100 µM	> 100 µM	–	–
O=C(O)c1cc2ccccc2[nH]1 [INDOLE-2-CARBOXYLIC ACID]	–	4200 µM	40	–
O=C(O)c1cc(=O)c2ccccc2[nH]1 [TRANSTORINE]	–	71 µM	–	–
CS(=O)(=O)Nc1ccc2c(CCC(=O)O)c(C(=O)O)[nH]c2c1	> 100 µM	–	–	–
O=C(O)CCc1c(C(=O)O)[nH]c2cc(Oc3ccccc3)ccc12	> 1000 µM	–	–	–
COc1cc(C(=O)O)nc2ccccc12	–	–	–	IC50 [3]: > 100 µM; IC50 [4]: > 100 µM
COc1cc(OC)c2c(CCC(=O)O)c(C(=O)O)[nH]c2c1	> 100 µM	–	–	–
O=C(O)CCc1c(C(=O)O)[nH]c2c1ccc1ccccc12	> 100 µM	–	–	–
O=C(O)CCc1c(C(=O)O)[nH]c2cccc([N+](=O)[O-])c12	75 µM	–	–	–
O=C(O)CCc1c(C(=O)O)[nH]c2ccc3ccccc3c12	> 100 µM	–	–	–
O=C(O)CCc1c(C(=O)O)[nH]c2c(Cl)cccc12	> 100 µM	> 1000 µM	> 1	–

More lines, main results first:

IC50 (Glutamate NMDA receptor)	IC50 [1]	Ratio [2]	Structure (SMILES)	also measured
23 µM	25 µM	2	O=C(O)CCc1c(C(=O)O)[nH]c2ccc(Cl)cc12	–
8 µM	–	–	O=C(O)CCc1c(C(=O)O)[nH]c2cc(C(F)(F)F)ccc12	–
25 µM	710 µM	28	O=C(O)COc1cc(C(=O)O)nc2ccccc12	–
17 µM	51 µM	3	O=C(O)CCc1c(C(=O)O)[nH]c2cccc(F)c12	–
4 µM	–	–	O=C(O)CCc1c(C(=O)O)[nH]c2cc(F)cc(F)c12	–
13 µM	–	–	O=C(O)CCc1c(C(=O)O)[nH]c2cccc(C(F)(F)F)c12	–
13 µM	141 µM	11	COc1ccc2c(CCC(=O)O)c(C(=O)O)[nH]c2c1	–
12 µM	16 µM	1.6	O=C(O)CSc1c(C(=O)O)[nH]c2ccccc12	–
5 µM	–	–	O=C(O)CCc1c(C(=O)O)[nH]c2cc(F)ccc12	–
0.1 µM	–	–	O=C(O)CSc1c(C(=O)O)[nH]c2cc(Cl)cc(Cl)c12	IC50 [5]: > 100 µM; IC50 [6]: > 100 µM
0.143 µM	12 µM	80	O=C(O)c1cc(O)c2c(Cl)cc(Cl)cc2n1	–
2.5 µM	–	–	O=C(O)CCc1c(C(=O)O)[nH]c2cc([N+](=O)[O-])ccc12	–
0.17 µM	358 µM	2100 CPP/GLY	O=C(O)CCc1c(C(=O)O)[nH]c2cc(Cl)cc(Cl)c12	ED50 (Mus musculus [7]): > 50 mg/kg; IC50 [5]: 273 µM; ED50 (Mus musculus [8]): 100 mg/kg; ED50 (Mus musculus [9]): 50 mg/kg; ED50 (Mus musculus [10]): 1.5 µg; ED50 (Mus musculus [11]): 256 mg/kg; IC50 [6]: 418 µM
2 µM	283 µM	140	O=C(O)CCc1c(C(=O)O)[nH]c2cc(Cl)ccc12	–
